Laboratory results taken from ChEMBL document CHEMBL1145427, “Quick assembly of 1,4-diphenyltriazoles as probes targeting beta-amyloid aggregates in Alzheimer's disease” (J Med Chem, 2007).

Columns and labels:
[1] = Displacement of [125I]IMPY from beta amyloid protein plaques in Alzheimer's disease patient brain; parameters: species or system Homo sapiens
Outline: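 Competition binding to pooled gray-matter homogenates from four AD brains (approximately 100 mg wet tissue/mL in PBS pH 7.4; 20–50 μg per tube). [125I]2 at 0.04–0.06 nM; inhibitors 10^-5–10^-10 M in PBS with 0.1% BSA; final volume 1 mL. Nonspecific binding with 600 nM 2. Incubated 37 °C, 2 h; GF/B filtration, gamma counting. Ki from nonlinear regression.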

Zone of skin [2] = assay: Biodistribution in ICR mouse skin at 5 to 10 uCi, iv after 2 hrs; assay type: ADME, organism-based; conditions: in vivo
Outline: (§1)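 Male ICR mice (22–25 g) under isoflurane anesthesia; [125I] or [18F] tracer (5–10 μCi) in 0.15 mL of 0.1% bovine serum albumin solution injected into the tail vein. Groups of n = 3 per time point, killed by cervical dislocation. Organs removed, weighed and gamma-counted against diluted aliquots of injected dose, giving % dose/organ and % ID/g. Total blood activity assumed as 7% of body weight.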

Heart [3] = assay: Biodistribution in ICR mouse heart at 5 to 10 uCi, iv after 1 hr; assay type: ADME, organism-based; conditions: in vivo; outline: as §1
Liver [4] = assay: Biodistribution in ICR mouse liver at 5 to 10 uCi, iv after 1 hr; assay type: ADME, organism-based; conditions: in vivo; outline: as §1
Liver [5] = assay: Biodistribution in ICR mouse liver at 5 to 10 uCi, iv after 30 mins; assay type: ADME, organism-based; conditions: in vivo, 0.5 h; outline: as §1
Liver [6] = assay: Biodistribution in ICR mouse liver at 5 to 10 uCi, iv after 2 hrs; assay type: ADME, organism-based; conditions: in vivo; outline: as §1
Heart [7] = assay: Biodistribution in ICR mouse heart at 5 to 10 uCi, iv after 2 mins; assay type: ADME, organism-based; conditions: in vivo; outline: as §1
Lung [8] = assay: Biodistribution in ICR mouse lung at 5 to 10 uCi, iv after 30 mins; assay type: ADME, organism-based; conditions: in vivo, 0.5 h; outline: as §1
Lung [9] = assay: Biodistribution in ICR mouse lung at 5 to 10 uCi, iv after 2 mins; assay type: ADME, organism-based; conditions: in vivo; outline: as §1
Blood [10] = assay: Biodistribution in ICR mouse blood at 5 to 10 uCi, iv after 2 hrs; assay type: ADME, organism-based; conditions: in vivo; outline: as §1
Blood [11] = assay: Biodistribution in ICR mouse blood at 5 to 10 uCi, iv after 2 mins; assay type: ADME, organism-based; conditions: in vivo; outline: as §1
Thyroid gland [12] = assay: Biodistribution in ICR mouse thyroid at 5 to 10 uCi, iv after 2 mins; assay type: ADME, organism-based; conditions: in vivo; outline: as §1
Kidney [13] = assay: Biodistribution in ICR mouse kidney at 5 to 10 uCi, iv after 1 hr; assay type: ADME, organism-based; conditions: in vivo; outline: as §1
Blood [14] = assay: Biodistribution in ICR mouse blood at 5 to 10 uCi, iv after 1 hr; assay type: ADME, organism-based; conditions: in vivo; outline: as §1
Muscle tissue [15] = assay: Biodistribution in ICR mouse muscle at 5 to 10 uCi, iv after 2 hrs; assay type: ADME, organism-based; conditions: in vivo; outline: as §1
Kidney [16] = assay: Biodistribution in ICR mouse kidney at 5 to 10 uCi, iv after 2 hrs; assay type: ADME, organism-based; conditions: in vivo; outline: as §1
Brain [17] = assay: Biodistribution in ICR mouse brain at 5 to 10 uCi, iv after 2 mins; assay type: ADME, organism-based; conditions: in vivo; outline: as §1
Thyroid gland [18] = assay: Biodistribution in ICR mouse thyroid at 5 to 10 uCi, iv after 2 hrs; assay type: ADME, organism-based; conditions: in vivo; outline: as §1
[19] = Partition coefficient, log P of the compound; assay type: physicochemical; conditions: octanol/water
Outline: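 [125I] or [18F] tracer mixed with 3 g each of 1-octanol and 0.1 M phosphate buffer pH 7.4. Vortexed 3 min at room temperature, then centrifuged 5 min. Two 0.5 g samples from each layer counted; PC is the ratio of cpm/g in octanol to cpm/g in buffer. The octanol layer was repartitioned until values were consistent.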

Spleen [20] = assay: Biodistribution in ICR mouse spleen at 5 to 10 uCi, iv after 30 mins; assay type: ADME, organism-based; conditions: in vivo, 0.5 h; outline: as §1
Muscle tissue [21] = assay: Biodistribution in ICR mouse muscle at 5 to 10 uCi, iv after 30 mins; assay type: ADME, organism-based; conditions: in vivo, 0.5 h; outline: as §1
Spleen [22] = assay: Biodistribution in ICR mouse spleen at 5 to 10 uCi, iv after 2 hrs; assay type: ADME, organism-based; conditions: in vivo; outline: as §1
Zone of skin [23] = assay: Biodistribution in ICR mouse skin at 5 to 10 uCi, iv after 1 hr; assay type: ADME, organism-based; conditions: in vivo; outline: as §1
Spleen [24] = assay: Biodistribution in ICR mouse spleen at 5 to 10 uCi, iv after 1 hr; assay type: ADME, organism-based; conditions: in vivo; outline: as §1
Blood [25] = assay: Biodistribution in ICR mouse blood at 5 to 10 uCi, iv after 30 mins; assay type: ADME, organism-based; conditions: in vivo, 0.5 h; outline: as §1
Zone of skin [26] = assay: Biodistribution in ICR mouse skin at 5 to 10 uCi, iv after 2 mins; assay type: ADME, organism-based; conditions: in vivo; outline: as §1
Zone of skin [27] = assay: Biodistribution in ICR mouse skin at 5 to 10 uCi, iv after 30 mins; assay type: ADME, organism-based; conditions: in vivo, 0.5 h; outline: as §1
Kidney [28] = assay: Biodistribution in ICR mouse kidney at 5 to 10 uCi, iv after 30 mins; assay type: ADME, organism-based; conditions: in vivo, 0.5 h; outline: as §1
Thyroid gland [29] = assay: Biodistribution in ICR mouse thyroid at 5 to 10 uCi, iv after 1 hr; assay type: ADME, organism-based; conditions: in vivo; outline: as §1
Muscle tissue [30] = assay: Biodistribution in ICR mouse muscle at 5 to 10 uCi, iv after 1 hr; assay type: ADME, organism-based; conditions: in vivo; outline: as §1
Brain [31] = assay: Biodistribution in ICR mouse brain at 5 to 10 uCi, iv after 30 mins; assay type: ADME, organism-based; conditions: in vivo, 0.5 h; outline: as §1
Brain [32] = assay: Biodistribution in ICR mouse brain at 5 to 10 uCi, iv after 2 hrs; assay type: ADME, organism-based; conditions: in vivo; outline: as §1
Lung [33] = assay: Biodistribution in ICR mouse lung at 5 to 10 uCi, iv after 2 hrs; assay type: ADME, organism-based; conditions: in vivo; outline: as §1
Liver [34] = assay: Biodistribution in ICR mouse liver at 5 to 10 uCi, iv after 2 mins; assay type: ADME, organism-based; conditions: in vivo; outline: as §1
Brain [35] = assay: Biodistribution in ICR mouse brain at 5 to 10 uCi, iv after 1 hr; assay type: ADME, organism-based; conditions: in vivo; outline: as §1
Lung [36] = assay: Biodistribution in ICR mouse lung at 5 to 10 uCi, iv after 1 hr; assay type: ADME, organism-based; conditions: in vivo; outline: as §1
Heart [37] = assay: Biodistribution in ICR mouse heart at 5 to 10 uCi, iv after 30 mins; assay type: ADME, organism-based; conditions: in vivo, 0.5 h; outline: as §1
Spleen [38] = assay: Biodistribution in ICR mouse spleen at 5 to 10 uCi, iv after 2 mins; assay type: ADME, organism-based; conditions: in vivo; outline: as §1
Heart [39] = assay: Biodistribution in ICR mouse heart at 5 to 10 uCi, iv after 2 hrs; assay type: ADME, organism-based; conditions: in vivo; outline: as §1
Thyroid gland [40] = assay: Biodistribution in ICR mouse thyroid at 5 to 10 uCi, iv after 30 mins; assay type: ADME, organism-based; conditions: in vivo, 0.5 h; outline: as §1
Muscle tissue [41] = assay: Biodistribution in ICR mouse muscle at 5 to 10 uCi, iv after 2 mins; assay type: ADME, organism-based; conditions: in vivo; outline: as §1
Kidney [42] = assay: Biodistribution in ICR mouse kidney at 5 to 10 uCi, iv after 2 mins; assay type: ADME, organism-based; conditions: in vivo; outline: as §1

CN(C)c1ccc(-c2cn(-c3ccc(OCCOCCOCCO)cc3)nn2)cc1
Ki [1]: 16.5 nM

CN(C)c1ccc(-c2cn(-c3ccc([125I])cc3)nn2)cc1
Drug uptake (Zone of skin [2]): 1.19 % ID/g | Drug uptake (Heart [3]): 0.78 % ID/g | Drug uptake (Liver [4]): 3.74 % ID/g | Drug uptake (Liver [5]): 6.93 % ID/g | Drug uptake (Liver [6]): 2.49 % ID/g | Drug uptake (Heart [7]): 6.61 % ID/g | Drug uptake (Lung [8]): 2.55 % ID/g | Drug uptake (Lung [9]): 8.93 % ID/g | Drug uptake (Blood [10]): 1.21 % ID/g | Drug uptake (Blood [11]): 2.84 % ID/g | Drug uptake (Thyroid gland [12]): 3.17 % ID/g | Drug uptake (Kidney [13]): 2.13 % ID/g | Drug uptake (Blood [14]): 1.33 % ID/g | Drug uptake (Muscle tissue [15]): 0.36 % ID/g | Drug uptake (Kidney [16]): 1.52 % ID/g | Drug uptake (Brain [17]): 7.22 % ID/g | Drug uptake (Thyroid gland [18]): 89.1 % ID/g | logP [19]: 3.4 | Drug uptake (Spleen [20]): 1.35 % ID/g | Drug uptake (Muscle tissue [21]): 1.11 % ID/g | Drug uptake (Spleen [22]): 0.69 % ID/g | Drug uptake (Zone of skin [23]): 1.93 % ID/g | Drug uptake (Spleen [24]): 0.89 % ID/g | Drug uptake (Blood [25]): 1.63 % ID/g | Drug uptake (Zone of skin [26]): 0.71 % ID/g | Drug uptake (Zone of skin [27]): 2.2 % ID/g | Drug uptake (Kidney [28]): 3.66 % ID/g | Drug uptake (Thyroid gland [29]): 17 % ID/g | Drug uptake (Muscle tissue [30]): 0.61 % ID/g | Drug uptake (Brain [31]): 1.94 % ID/g | Drug uptake (Brain [32]): 0.29 % ID/g | Drug uptake (Lung [33]): 1.43 % ID/g | Drug uptake (Liver [34]): 17.4 % ID/g | Drug uptake (Brain [35]): 0.64 % ID/g | Drug uptake (Lung [36]): 1.66 % ID/g | Drug uptake (Heart [37]): 1.34 % ID/g | Drug uptake (Spleen [38]): 5.32 % ID/g | Drug uptake (Heart [39]): 0.56 % ID/g | Drug uptake (Thyroid gland [40]): 11 % ID/g | Drug uptake (Muscle tissue [41]): 0.76 % ID/g | Drug uptake (Kidney [42]): 11.5 % ID/g

CN(C)c1ccc(-c2cn(-c3ccc(OCCC[18F])cc3)nn2)cc1
Drug uptake (Zone of skin [2]): 0.11 % ID/g | Drug uptake (Heart [3]): 0.69 % ID/g | Drug uptake (Liver [4]): 2.06 % ID/g | Drug uptake (Liver [5]): 5.06 % ID/g | Drug uptake (Liver [6]): 0.76 % ID/g | Drug uptake (Heart [7]): 5.79 % ID/g | Drug uptake (Lung [8]): 2.4 % ID/g | Drug uptake (Lung [9]): 7.65 % ID/g | Drug uptake (Blood [10]): 0.31 % ID/g | Drug uptake (Blood [11]): 3.23 % ID/g | Drug uptake (Thyroid gland [12]): 1.57 % ID/g | Drug uptake (Kidney [13]): 2.69 % ID/g | Drug uptake (Blood [14]): 0.75 % ID/g | Drug uptake (Muscle tissue [15]): 0.1 % ID/g | Drug uptake (Kidney [16]): 0.35 % ID/g | Drug uptake (Brain [17]): 6.56 % ID/g | logP [19]: 2.7 | Drug uptake (Spleen [20]): 1.29 % ID/g | Drug uptake (Muscle tissue [21]): 1.03 % ID/g | Drug uptake (Spleen [22]): 0.17 % ID/g | Drug uptake (Zone of skin [23]): 0.41 % ID/g | Drug uptake (Spleen [24]): 0.58 % ID/g | Drug uptake (Blood [25]): 1.91 % ID/g | Drug uptake (Zone of skin [26]): 0.93 % ID/g | Drug uptake (Zone of skin [27]): 1.41 % ID/g | Drug uptake (Kidney [28]): 3.68 % ID/g | Drug uptake (Thyroid gland [29]): 16.87 % ID/g | Drug uptake (Muscle tissue [30]): 0.36 % ID/g | Drug uptake (Brain [31]): 2.84 % ID/g | Drug uptake (Brain [32]): 1.29 % ID/g | Drug uptake (Lung [33]): 0.76 % ID/g | Drug uptake (Liver [34]): 15.6 % ID/g | Drug uptake (Brain [35]): 1.81 % ID/g | Drug uptake (Lung [36]): 0.88 % ID/g | Drug uptake (Heart [37]): 1.93 % ID/g | Drug uptake (Spleen [38]): 3.98 % ID/g | Drug uptake (Heart [39]): 0.23 % ID/g | Drug uptake (Thyroid gland [40]): 9.62 % ID/g | Drug uptake (Muscle tissue [41]): 0.89 % ID/g | Drug uptake (Kidney [42]): 9.01 % ID/g
